{"data": "Experimental data collected from several papers", "action": "inhibitor", "rep main protease": "Replicase polyprotein 1ab, main protease (rep, Severe acute respiratory syndrome coronavirus 2, UniProt P0DTD1)", "rep papain-like protease": "Replicase polyprotein 1ab, papain-like protease (rep, Severe acute respiratory syndrome coronavirus 2, UniProt P0DTD1)", "note": "Each line is one published result; the experiments were not run side by side."}
{"Structure (SMILES)": "NC(=O)CCOC1CCN(C(c2ccccc2)c2ccccc2)CC1", "target": "rep main protease", "test": "enzyme activity", "conditions": "20 µM", "inhibition [%]": 11.5}
{"Structure (SMILES)": "O=c1c(O)c(-c2ccc(O)c(O)c2)oc2cc(O)cc(O)c12", "target": "rep main protease", "test": "enzyme activity, FRET", "conditions": "10 µM, 10 min", "inhibition [%]": "> 50"}
{"Structure (SMILES)": "CCC(CC)COC(=O)[C@H](C)N[P@](=O)(OC[C@H]1O[C@@](C#N)(c2ccc3c(N)ncnn23)[C@H](O)[C@@H]1O)Oc1ccccc1", "target": "Replicase polyprotein 1ab, polymerase (rep, Severe acute respiratory syndrome coronavirus 2, UniProt P0DTD1)", "test": "enzyme activity in cells", "test system": "HEK-293T", "conditions": "10 µM", "inhibition [%]": 87}
{"Structure (SMILES)": "O=c1c(O)c(-c2ccc(O)cc2)oc2cc(O)cc(O)c12", "target": "rep main protease", "test": "enzyme activity, FRET", "conditions": "10 µM, 10 min", "inhibition [%]": 45}
{"Structure (SMILES)": "CN(C(=O)[C@H](Cc1ccccc1)NC(=O)[C@@H](NC(=O)OCc1ccccc1)C(C)(C)C)N(C#N)CCC(N)=O", "target": "rep main protease", "test": "enzyme activity, fluorescence", "conditions": "50 µM, pH 7.2", "inhibition [%]": 100}
{"Structure (SMILES)": "O=c1cc(-c2ccc(O)cc2)oc2cc(O)c(O)c(O)c12", "target": "rep main protease", "test": "enzyme activity", "conditions": "100 µM", "inhibition [%]": 102}
{"Structure (SMILES)": "Cc1ccc(NC2C=CS(=O)(=O)C2)cc1 (centres unmarked)", "target": "rep main protease", "test": "enzyme activity", "conditions": "20 µM", "inhibition [%]": 2.03}
{"Structure (SMILES)": "Cc1cccn2c(=O)c3cc(C(=O)Nc4ccc(N(C)C)cc4)n(C)c3nc12", "target": "rep main protease", "test": "enzyme activity", "conditions": "100 µM", "inhibition [%]": 33}
{"Structure (SMILES)": "CCOC(=O)COc1cc(C)cc2c1C(=O)C=CC2=O", "target": "rep main protease", "test": "enzyme activity", "conditions": "0.1 µM", "inhibition [%]": 29.6}
{"Structure (SMILES)": "CC(=O)Nc1ccc(C2NN=C(c3ccc(C(F)(F)F)cn3)N2)cc1 (centres unmarked)", "target": "rep main protease", "test": "enzyme activity", "conditions": "20 µM", "inhibition [%]": 4.63}
{"Structure (SMILES)": "Cc1ccc(NC(=O)c2cc3c(=O)n4cccc(C)c4nc3n2C)cc1Cl", "target": "rep main protease", "test": "enzyme activity", "conditions": "1 µM", "inhibition [%]": 6.4}
{"Structure (SMILES)": "COCOc1cc(C)cc2c1C(=O)C=CC2=O", "target": "rep main protease", "test": "enzyme activity", "conditions": "10 µM", "inhibition [%]": 79.6}
{"Structure (SMILES)": "S=c1[nH]c2ccccc2s1", "target": "rep main protease", "test": "enzyme activity", "conditions": "20 µM", "inhibition [%]": 63.6}
{"Structure (SMILES)": "Cn1c(C(=O)Nc2ccc3c(c2)OCCO3)cc2c(=O)n3ccccc3nc21", "target": "rep main protease", "test": "enzyme activity", "conditions": "100 µM", "inhibition [%]": 71}
{"Structure (SMILES)": "COc1ccc(OC)c2c1C(=O)C=CC2=O", "target": "rep main protease", "test": "enzyme activity", "conditions": "10 µM", "inhibition [%]": 78.5}
{"Structure (SMILES)": "CCN(CC)C(=S)SSC(=S)N(CC)CC", "target": "rep main protease", "test": "enzyme activity, fluorescence", "conditions": "10 µM, pH 7.2", "inhibition [%]": 100}
{"Structure (SMILES)": "Oc1cc2c(cc1O)[C@H]1c3ccccc3CN[C@@H]1CC2 (racemic)", "target": "rep main protease", "test": "enzyme activity", "conditions": "20 µM", "inhibition [%]": -15.1}
{"Structure (SMILES)": "CC(C)=CCc1cc(-c2oc3cc(O)cc(O)c3c(=O)c2O)ccc1O", "target": "rep papain-like protease", "test": "enzyme activity", "conditions": "8 µM", "inhibition [%]": 59.9}
{"Structure (SMILES)": "O=C1C=C(O)C(=O)c2ccccc21", "target": "rep main protease", "test": "enzyme activity", "conditions": "10 µM", "inhibition [%]": -1.7}
{"Structure (SMILES)": "O=C(Oc1cc([N+](=O)[O-])ccc1F)c1cccc2[nH]ccc12", "target": "rep main protease", "test": "enzyme activity, fluorescence", "conditions": "10 µM, pH 7.2", "inhibition [%]": 2}
{"Structure (SMILES)": "COC(=O)C1=CO[C@@H](O[C@@H]2O[C@H](CO)[C@@H](O)[C@H](O)[C@H]2O)[C@@H]2[C@@H](C)[C@@H](O)C[C@H]12", "target": "rep papain-like protease", "test": "enzyme activity", "conditions": "50 µM", "inhibition [%]": -1.7}
{"Structure (SMILES)": "O=C(NCc1ccccn1)Nc1csc2ccccc12", "target": "rep main protease", "test": "enzyme activity", "conditions": "20 µM", "inhibition [%]": -3.23}
{"Structure (SMILES)": "NC(=O)c1ccc(/C=C/C(=O)N2CCC[C@@]3(CCN(C(=O)[C@@H]4CC(=O)NC(=O)N4)C3)C2)cc1", "target": "rep main protease", "test": "enzyme activity", "conditions": "5 µM", "inhibition [%]": 14.7}
{"Structure (SMILES)": "Cc1ccc2nc(Cl)c(/C=N/NC(=O)c3ccncc3)cc2c1", "target": "rep papain-like protease", "test": "enzyme activity", "conditions": "10 µM", "inhibition [%]": 9.2}
{"Structure (SMILES)": "COc1cc([C@H]2OC[C@H]3[C@@H]2CO[C@H]3c2ccc(OC)c(OC)c2)ccc1O", "target": "rep papain-like protease", "test": "enzyme activity", "conditions": "50 µM", "inhibition [%]": 8.5}
{"Structure (SMILES)": "COc1cc(C)cc2c1C(=O)C=CC2=O", "target": "rep main protease", "test": "enzyme activity", "conditions": "0.1 µM", "inhibition [%]": -4.4}
{"Structure (SMILES)": "C[C@@H]1O[C@@H](O[C@@H]2[C@@H](O)[C@H](OCCc3ccc(O)c(O)c3)O[C@H](CO)[C@H]2OC(=O)/C=C/c2ccc(O)c(O)c2)[C@H](O)[C@H](O)[C@H]1O", "target": "rep papain-like protease", "test": "enzyme activity", "conditions": "50 µM", "inhibition [%]": 15.6}
{"Structure (SMILES)": "CCOC(=O)C(Cc1c[nH]c2ccccc12)NC(=O)CCC(=O)Nc1ccc(S(N)(=O)=O)cc1 (centres unmarked)", "target": "rep main protease", "test": "enzyme activity", "conditions": "100 µg/mL", "inhibition [%]": 0}
{"Structure (SMILES)": "COc1cc(C[C@@H](C)[C@@H](C)Cc2ccc(O)c(OC)c2)ccc1O", "target": "rep papain-like protease", "test": "enzyme activity, FRET", "conditions": "8 µM", "inhibition [%]": 56.4}
{"Structure (SMILES)": "Oc1ccc(/C=C/c2cc(O)cc(O)c2)cc1", "target": "rep main protease", "test": "enzyme activity, FRET", "conditions": "10 µM, 10 min", "inhibition [%]": "> 50"}
{"Structure (SMILES)": "CCc1ccc(NC(=O)c2cc3c(=O)n4ccccc4nc3n2C)cc1", "target": "rep main protease", "test": "enzyme activity", "conditions": "100 µM", "inhibition [%]": 49}
{"Structure (SMILES)": "CN(C)C(=O)COC(=O)Cc1ccc(OC(=O)c2ccc(NC(=N)N)cc2)cc1", "target": "rep main protease", "test": "enzyme activity", "conditions": "10 µM", "inhibition [%]": 6}
{"Structure (SMILES)": "CC(=O)Nc1ccc(-c2cnc(/N=C\\c3cc4ccccc4nc3Cl)s2)cc1", "target": "rep papain-like protease", "test": "enzyme activity", "conditions": "10 µM", "inhibition [%]": 39}
{"Structure (SMILES)": "Cc1cc(OCc2ccccc2)c2c(c1)C(=O)C=CC2=O", "target": "rep main protease", "test": "enzyme activity", "conditions": "10 µM", "inhibition [%]": 96.4}
{"Structure (SMILES)": "O=C(/C=C/c1ccc(O)c(O)c1)OC1CC(OC(=O)/C=C/c2ccc(O)c(O)c2)(C(=O)O)CC(O)C1O (centres unmarked)", "target": "rep main protease", "test": "enzyme activity", "conditions": "10 µM", "inhibition [%]": 27.8}
{"Structure (SMILES)": "C/N=c1\\nc(-c2ccccc2)n(-c2ccccc2)s1", "target": "rep main protease", "test": "enzyme activity", "conditions": "1 µM", "inhibition [%]": 96.3}
{"Structure (SMILES)": "Cn1c(C(=O)Nc2ccc(Cl)cc2)cc2c(=O)n3ccccc3nc21", "target": "rep main protease", "test": "enzyme activity", "conditions": "10 µM", "inhibition [%]": 14}
{"Structure (SMILES)": "O=C(CCc1ccccc1)Nc1ccc2c(c1)C(=O)OC2", "target": "rep main protease", "test": "enzyme activity", "conditions": "20 µM", "inhibition [%]": -0.804}
{"Structure (SMILES)": "Cc1ncc(/C=C\\C(=O)NC[C@@H]2CC3(CCC3)CN2C(=O)[C@@H]2CC(=O)NC(=O)N2)c(=O)[nH]1", "target": "rep main protease", "test": "enzyme activity", "conditions": "5 µM", "inhibition [%]": 16.1}
{"Structure (SMILES)": "Oc1cc(O)c2c(c1)OC(c1ccc(O)c(O)c1)C(O)C2 (centres unmarked)", "target": "rep main protease", "test": "enzyme activity", "conditions": "20 µM", "inhibition [%]": 22.6}
{"Structure (SMILES)": "Cc1ccc2nc(Cl)c(/C=N/c3cccc([N+](=O)[O-])c3)cc2c1", "target": "rep papain-like protease", "test": "enzyme activity", "conditions": "10 µM", "inhibition [%]": 5.3}
